Type in all cases: functional
Assay [1] relates to Radical scavenging activity. The assay can be described thus: Antioxidant activity assessed as DPPH radical scavenging activity at 100 ug after 30 mins by ELISA. The method in brief: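 Ethanolic DPPH (200 µl) mixed with 10 µl compound solution (100 µg) in 96-well plate, 37 °C for 30 min; decrease in absorbance read at 490 nm on ELISA reader. Ascorbic acid (10 µg) standard.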

A further assay has as its system MCF7. Kind of assay: Anticancer activity against human MCF7 cells assessed as cell viability at 10 ug after 3 hrs by trypan blue dye exclusion assay. The method in brief:
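MCF-7 cells grown in peritoneal cavity of albino mice (25–30 g) after i.p. injection of 1 × 10^6 cells/ml; aspirated day 15, washed three times in HBSS, adjusted to 1 × 10^6 cells/ml. 0.1 ml cells plus 0.1 ml compound (10 µg), 37 °C, 5% CO2, 3 h. Trypan blue (0.4%, 1:1) exclusion, haemocytometer count; % cytotoxicity versus untreated control, triplicate.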

In assay [2] the test system is Radical scavenging activity. Kind of assay: Antioxidant activity assessed as DPPH radical scavenging activity after 30 mins by ELISA. The essentials:
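DPPH discolouration in 96-well plate: 200 µl ethanolic DPPH plus 10 µl compound solution; 37 °C, 30 min; absorbance at 490 nm on ELISA reader. IC50 (concentration inhibiting 50% of free radicals) from serial dilutions below 100 µg. Ascorbic acid (10 µg) standard.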

The source made the active and inactive calls. The rule behind the calls is not given here.

As to `COc1cc(C2NC(=S)NC(C)=C2C(=O)Nc2ccccc2Cl)ccc1O` (centres undefined), the result in assay [1] was inactive. In addition, the Activity in the assay with MCF7 amounted to 45%.
Turning to `CNC(=O)C1=C(C)NC(=O)NC1c1cccc([N+](=O)[O-])c1` (centres undefined), the IC50 in assay [2] turned out to be 63 µg. Also, the Activity in the assay with MCF7 stood at 23%.
Turning to `CNC(=O)C1=C(C)NC(=O)NC1c1ccccc1` (centres undefined), the outcome in assay [1] was inactive. Besides, in the assay on MCF7, the Activity was 27%.
In the case of `CC1=C(C(=O)Nc2ccccc2Cl)C(c2ccccc2)NC(=N)N1C#N` (centres undefined), the outcome in assay [1] was inactive. Besides, in the assay on MCF7, the Activity is 35%.
As for `CNC(=O)C1=C(C)NC(=O)NC1C(=O)/C=C/c1ccccc1` (centres undefined), the result in assay [1] was inactive. The Activity in the assay on MCF7 is 47%.
`COc1cc(C2NC(=O)NC(C)=C2C(=O)Nc2ccccc2Cl)ccc1O` (centres undefined): the outcome in assay [1] was inactive. Also, in the assay with MCF7, the Activity is listed as 52%.
For the compound `CNC(=O)C1=C(C)NC(=S)NC1c1ccco1` (centres undefined), the outcome in assay [1] was inactive. In the assay with MCF7, the Activity is 57%.
For `CNC(=O)C1=C(C)NC(=S)NC1c1ccccc1O` (centres undefined) the same measures were “inactive” and 45%.
As for `CNC(=O)C1=C(C)NC(=S)NC1c1cccc([N+](=O)[O-])c1` (centres undefined), in assay [2], the IC50 is 58 µg. Besides, the Activity with MCF7 is given as 39%.
Turning to `CC1=C(C(=O)Nc2ccccc2Cl)C(c2ccc(Br)cc2)NC(=O)N1` (centres undefined), the result in assay [1] was inactive. In addition, the Activity in the assay with MCF7 was found to be 7%.
On to `CC1=C(C(=O)Nc2ccccc2Cl)C(c2ccco2)NC(=O)N1` (centres undefined), for which the result in assay [1] was inactive. Moreover, in the assay with MCF7, the Activity was 69%.
With `CC1=C(C(=O)Nc2ccccc2Cl)C(c2ccco2)NC(=S)N1` (centres undefined), the result in assay [1] was inactive. In addition, the Activity in the assay with MCF7 stood at 76%.
With `CC1=C(C(=O)Nc2ccccc2Cl)C(c2ccccc2)NC(=S)N1` (centres undefined), in assay [1], the outcome was inactive. For the same compound, in the assay on MCF7, the Activity is recorded as 25%.
Turning to `CC1=C(C(=O)Nc2ccccc2Cl)C(C(=O)/C=C/c2ccccc2)NC(=S)N1` (centres undefined), the result in assay [1] was inactive. Further, the Activity in the assay on MCF7 came out at 71%.
Take `CNC(=O)C1=C(C)NC(=S)NC1c1ccc(OC)cc1` (centres undefined): in assay [1], the result was inactive. For the same compound, the Activity with MCF7 is on record as 48%.
With `CC1=C(C(=O)Nc2ccccc2Cl)C(c2cccc([N+](=O)[O-])c2)NC(=S)N1` (centres undefined), in assay [1], the outcome was inactive. For the same compound, in the assay with MCF7, the Activity came to 13%.
For `CC1=C(C(=O)Nc2ccccc2Cl)C(c2ccc(Br)cc2)NC(=S)N1` (centres undefined), the outcome in assay [1] was inactive. In addition, the Activity with MCF7 turned out to be 18%.
For `CNC(=O)C1=C(C)NC(=O)NC1c1ccc(O)c(OC)c1` (centres undefined) the same measures were “inactive” and 49%.
Regarding `CC1=C(C(=O)Nc2ccccc2Cl)C(c2ccncc2)NC(=O)N1` (centres undefined), the result in assay [1] was inactive. In the assay on MCF7, the Activity amounted to 59%.
As to `CC1=C(C(=O)Nc2ccccc2Cl)C(c2ccccc2)NC(=O)N1` (centres undefined), in assay [1], the outcome was inactive. The Activity with MCF7 stood at 30%.
The like results for `CNC(=O)C1=C(C)NC(=O)NC1c1ccco1` (centres undefined) were, in that order, “inactive” and 61%.
On to `CC1=C(C(=O)Nc2ccccc2Cl)C(c2ccccc2O)NC(=O)N1` (centres undefined), for which the result in assay [1] was inactive. Besides, in the assay on MCF7, the Activity was 58%.
As for `CC1=C(C(=O)Nc2ccccc2Cl)C(c2ccccc2O)NC(=S)N1` (centres undefined), the result in assay [1] was inactive. For the same compound, the Activity with MCF7 is on record as 49%.
For `COc1ccc(C2NC(=O)NC(C)=C2C(=O)Nc2ccccc2Cl)cc1` (centres undefined), the outcome in assay [1] was inactive. Moreover, in the assay on MCF7, the Activity is 51%.
As for `CC1=C(C(=O)Nc2ccccc2Cl)C(C(=O)/C=C/c2ccccc2)NC(=O)N1` (centres undefined), in assay [1], the outcome was inactive. Moreover, the Activity in the assay with MCF7 worked out at 79%.
For `CNC(=O)C1=C(C)NC(=S)NC1c1ccccc1` (centres undefined) the same measures were “inactive” and 35%.
Consider `CC1=C(C(=O)Nc2ccccc2Cl)C(c2cccc([N+](=O)[O-])c2)NC(=O)N1` (centres undefined), for which the result in assay [1] was inactive. Moreover, the Activity in the assay with MCF7 was determined as 29%.
On to `CNC(=O)C1=C(C)NC(=S)NC1c1ccc(O)c(OC)c1` (centres undefined), for which, in assay [1], the outcome was inactive. Further, the Activity with MCF7 amounted to 41%.
Turning to `CC1=C(C(=O)Nc2ccccc2Cl)C(c2ccncc2)NC(=S)N1` (centres undefined), the outcome in assay [1] was inactive. Also, the Activity with MCF7 worked out at 72%.
The like results for `CNC(=O)C1=C(C)NC(=O)NC1c1ccncc1` (centres undefined) were, in that order, “inactive” and 64%.
In the case of `COc1ccc(C2NC(=S)NC(C)=C2C(=O)Nc2ccccc2Cl)cc1` (centres undefined), the outcome in assay [1] was inactive. Moreover, the Activity with MCF7 came out at 47%.
As for `CNC(=O)C1=C(C)NC(=O)NC1c1ccc(OC)cc1` (centres undefined), the outcome in assay [1] was inactive. In addition, the Activity in the assay with MCF7 amounted to 41%.

The record behind these values is ChEMBL document CHEMBL1154086, “Novel Biginelli dihydropyrimidines with potential anticancer activity: a parallel synthesis and CoMSIA study” (Eur J Med Chem, 2009).
